The target in one assay is T1, YchF (YchFE.coli) (Escherichia coli, UniProt P0ABU2).
T1 sequence (P0ABU2 1-363): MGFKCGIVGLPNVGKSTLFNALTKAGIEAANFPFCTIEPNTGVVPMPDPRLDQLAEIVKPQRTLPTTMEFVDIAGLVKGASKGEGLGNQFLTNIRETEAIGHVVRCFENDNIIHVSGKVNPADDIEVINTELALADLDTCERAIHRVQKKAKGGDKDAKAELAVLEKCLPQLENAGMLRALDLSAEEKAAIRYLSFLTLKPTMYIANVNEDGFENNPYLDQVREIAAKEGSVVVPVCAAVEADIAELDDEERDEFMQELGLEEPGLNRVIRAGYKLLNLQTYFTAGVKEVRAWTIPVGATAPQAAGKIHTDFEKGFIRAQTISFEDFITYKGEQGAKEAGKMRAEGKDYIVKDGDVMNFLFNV
Briefly: equilibrium titration, intrinsic tryptophan fluorescence. Format: binding. In outline:
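Purified E. coli YchF in TAKM7 (50 mM Tris-Cl 7.5, 70 mM NH4Cl, 30 mM KCl, 7 mM MgCl2) titrated with nucleotides. Intrinsic fluorescence recorded in a stirred quartz cuvette: excitation 280 nm (2 nm slit), emission 295–400 nm in 1 nm steps (5 nm slits). With triphosphates, scans started immediately without equilibration. Spectra corrected against nucleotide titration into buffer alone.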

In assay [1] the target is 70S ribosome from E. coli, purified (E. coli). As to the kind of experiment: co-sedimentation.

The Kd is the equilibrium constant for the complex coming apart. A lower Kd goes with higher affinity. On to `Nc1ncnc2c1ncn2[C@@H]1O[C@H](COP(=O)(O)OP(=O)(O)NP(=O)(O)O)[C@@H](O)[C@H]1O` [ADPNP], for which the Kd on YchF (YchFE.coli) was 9 ± 8 µM.
`Nc1ncnc2c1ncn2[C@@H]1O[C@H](COP(=O)(O)OP(=O)(O)O)[C@@H](O)[C@H]1O` [ADP] came in with a Kd on YchF (YchFE.coli) of 14 ± 5 µM.
The same measure, in the same setting: for `Nc1nc2c(ncn2[C@@H]2O[C@H](COP(=O)(O)OP(=O)(O)O)[C@@H](O)[C@H]2O)c(=O)[nH]1` [GDP] the value was 151 ± 38 µM; for `Nc1nc2c(ncn2[C@@H]2O[C@H](COP(=O)(O)OP(=O)(O)OP(=O)(O)O)[C@@H](O)[C@H]2O)c(=O)[nH]1` [GTP], 206 ± 5 µM.

B1: N-terminally His-tagged YchF from Escherichia coli (enzyme)
chain: T1 sequence (P0ABU2 1-363)
A word on the stoichiometry N: it is the number of molecules, sites or subunits per partner or assembly. In assay [1], B1 showed a Kd of 3.3 µM and a stoichiometry N of 0.3 YchF per 70S.

The values above are taken from paper PMC3583859 (RNA Biology, 2012).
